Results pooled from the literature.
Lines come from different studies, so protocols differ.
Target: Serine/threonine-protein kinase WNK2 (WNK2, Homo sapiens, UniProt Q9Y3S1)

SMILES	read-out	technique	concentration	remaining binding [%]
C[C@@H](c1ccc(-n2cnc3c(N)ncnc32)cc1)N1CCc2nn(C)c(Cc3ccccc3)c2C1=O	binding	competition with immobilised ligand	0.1 µM	65
CCc1ccccc1C(=O)Nc1n[nH]c2c(C)c(F)c(C3C(C#N)=C(C)N(C)C(C)=C3C#N)cc12	cell-free assay	competition with immobilised ligand	1 µM	100
CN(C)c1nccc(-c2cnc3ncccn23)n1	binding	–	1 µM	94
O=C(Nc1c[nH]nc1C(=O)NC1CCNCC1)c1cc(F)cc(F)c1	binding	competition with immobilised ligand	1 µM	100
O=C(NCCCN1CCOCC1)c1ccc(Nc2nccc(-c3cc4ccccc4s3)n2)cc1	binding	competition with immobilised ligand	1 µM	60
CNC(=O)Nc1ccc2c(c1)CC[C@@]21OC(=O)N(CC(=O)N(Cc2ccc(F)cc2)[C@@H](C)C(F)(F)F)C1=O	cell-free assay	competition with immobilised ligand	1 µM	100
FC(F)(F)Oc1cccc(-c2cnc3ccc(-c4ccncc4)nn23)c1	binding	competition with immobilised ligand	5 µM	86
CCS(=O)(=O)c1cc2cc(C[C@@](O)(CC(C)(C)c3ccc(F)cc3C(N)=O)C(F)(F)F)[nH]c2cn1	cell-free assay	competition with immobilised ligand	1 µM	46
F[C@@H]1CCN(c2nccc(-c3cnn4ncccc34)n2)C1	binding	–	1 µM	100
CC(C)(O)c1cncc(-c2nc3ccc(F)cc3n2C2CC2)c1	cell-free assay	competition with immobilised ligand	1 µM	100
CNC(=O)[C@@H]1CC[C@@H](n2c(-c3ccc4cnccc4c3)nc3ccc(C(=O)NCc4cccc(C(N)=O)c4)cc32)C1	binding	competition with immobilised ligand	1 µM	100
C[C@@H]1CCN(c2nccc(-c3cnn4ncccc34)n2)C1	binding	–	1 µM	100
CC1=C(C#N)[C@@H](c2ccc3[nH]nc(C)c3c2)C(C#N)=C(c2ccc(Cl)cc2)N1	cell-free assay	competition with immobilised ligand	1 µM	100
O=C(c1ccc(Nc2ncc(Cl)c(-c3ccc(Cl)s3)n2)cc1)N1CCC(N2CCCC2)CC1	binding	competition with immobilised ligand	1 µM	88
N[C@H]1CCN(c2nccc(-c3cnn4ncccc34)n2)C1	binding	–	1 µM	100
Nc1ncc2c(n1)-c1c([nH]c3ccc(C#CC4CC4)cc13)CCCC2	binding	competition with immobilised ligand	1 µM	100
CN(C)c1ncc(F)c(-c2cnn3ncccc23)n1	binding	–	1 µM	82
O=C(c1ccc(Nc2ncc(Cl)c(-c3cc4ccccc4s3)n2)cc1)N1CCC(N2CCCC2)CC1	binding	competition with immobilised ligand	1 µM	83
COc1ccnn2ncc(-c3ccnc(N(C)C)n3)c12	binding	–	1 µM	100
Cc1c[nH]c2nccc(Oc3c(F)cc(Nc4cc(Cl)nc(N)n4)cc3F)c12	cell-free assay	competition with immobilised ligand	0.1 µM	96
